pIC50: −log10 of the molar value.
Tests used:
[1] = biological target: T1, Nitric oxide synthase 3 (Homo sapiens, UniProt P29474); test: Inhibition of human endothelial Nitric Oxide Synthase expressed in Sf-21 cells; design: species or system Sf21
T1 sequence (P29474 whole entry): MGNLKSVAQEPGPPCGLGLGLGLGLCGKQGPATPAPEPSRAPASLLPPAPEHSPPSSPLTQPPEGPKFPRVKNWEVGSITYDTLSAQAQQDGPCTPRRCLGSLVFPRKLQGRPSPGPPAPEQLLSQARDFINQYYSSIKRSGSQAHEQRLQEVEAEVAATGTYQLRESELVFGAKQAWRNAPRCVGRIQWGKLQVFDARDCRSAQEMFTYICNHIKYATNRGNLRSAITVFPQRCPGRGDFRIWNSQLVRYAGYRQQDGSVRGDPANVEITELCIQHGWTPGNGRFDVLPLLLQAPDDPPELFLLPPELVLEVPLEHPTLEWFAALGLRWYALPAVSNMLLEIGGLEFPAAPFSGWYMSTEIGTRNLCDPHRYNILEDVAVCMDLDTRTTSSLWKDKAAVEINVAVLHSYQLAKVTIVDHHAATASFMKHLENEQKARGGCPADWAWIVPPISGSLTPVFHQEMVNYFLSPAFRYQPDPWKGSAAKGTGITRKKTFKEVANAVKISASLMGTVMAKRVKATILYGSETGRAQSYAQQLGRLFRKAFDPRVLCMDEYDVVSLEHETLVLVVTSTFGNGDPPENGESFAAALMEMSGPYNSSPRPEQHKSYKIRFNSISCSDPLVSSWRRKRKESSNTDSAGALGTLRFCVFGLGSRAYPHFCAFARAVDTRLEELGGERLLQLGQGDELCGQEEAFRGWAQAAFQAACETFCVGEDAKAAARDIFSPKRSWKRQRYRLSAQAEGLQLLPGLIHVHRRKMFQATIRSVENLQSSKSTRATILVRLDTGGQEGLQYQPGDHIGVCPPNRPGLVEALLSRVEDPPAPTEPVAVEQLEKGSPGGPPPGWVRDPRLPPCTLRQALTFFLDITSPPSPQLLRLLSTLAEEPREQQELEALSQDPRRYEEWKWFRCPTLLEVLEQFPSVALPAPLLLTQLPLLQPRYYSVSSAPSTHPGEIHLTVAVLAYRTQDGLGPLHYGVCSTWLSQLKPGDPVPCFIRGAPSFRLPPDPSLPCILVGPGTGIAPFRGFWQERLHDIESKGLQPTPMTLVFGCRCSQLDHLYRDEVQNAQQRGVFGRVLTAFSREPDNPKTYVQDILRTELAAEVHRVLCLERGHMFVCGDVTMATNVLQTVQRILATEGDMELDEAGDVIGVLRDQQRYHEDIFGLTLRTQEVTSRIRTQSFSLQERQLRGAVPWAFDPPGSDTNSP
How it was run: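 Human eNOS was overexpressed in Sf-21 insect cells by infection with baculovirus carrying heNOS cDNA, then partially purified on 2',5'-ADP-Sepharose. Activity was read as [14C]-L-arginine to L-citrulline conversion at several inhibitor and L-arginine levels. Ki and mode of inhibition came from Dixon and Lineweaver–Burk plots.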

[2] = biological target: Nitric oxide synthase (inducible and endothelial) (Homo sapiens) (UniProt P35228+P29474); test: Selectivity was evaluated as the rate of the IC50 values for heNOS and hiNOS.; format: protein assay
[3] = biological target: T2, Nitric oxide synthase, inducible (Homo sapiens, UniProt P35228); test: Concentration required to inhibit human Inducible nitric oxide synthase over expressed in A549 cells; format: cell-based
T2 sequence (P35228 whole entry): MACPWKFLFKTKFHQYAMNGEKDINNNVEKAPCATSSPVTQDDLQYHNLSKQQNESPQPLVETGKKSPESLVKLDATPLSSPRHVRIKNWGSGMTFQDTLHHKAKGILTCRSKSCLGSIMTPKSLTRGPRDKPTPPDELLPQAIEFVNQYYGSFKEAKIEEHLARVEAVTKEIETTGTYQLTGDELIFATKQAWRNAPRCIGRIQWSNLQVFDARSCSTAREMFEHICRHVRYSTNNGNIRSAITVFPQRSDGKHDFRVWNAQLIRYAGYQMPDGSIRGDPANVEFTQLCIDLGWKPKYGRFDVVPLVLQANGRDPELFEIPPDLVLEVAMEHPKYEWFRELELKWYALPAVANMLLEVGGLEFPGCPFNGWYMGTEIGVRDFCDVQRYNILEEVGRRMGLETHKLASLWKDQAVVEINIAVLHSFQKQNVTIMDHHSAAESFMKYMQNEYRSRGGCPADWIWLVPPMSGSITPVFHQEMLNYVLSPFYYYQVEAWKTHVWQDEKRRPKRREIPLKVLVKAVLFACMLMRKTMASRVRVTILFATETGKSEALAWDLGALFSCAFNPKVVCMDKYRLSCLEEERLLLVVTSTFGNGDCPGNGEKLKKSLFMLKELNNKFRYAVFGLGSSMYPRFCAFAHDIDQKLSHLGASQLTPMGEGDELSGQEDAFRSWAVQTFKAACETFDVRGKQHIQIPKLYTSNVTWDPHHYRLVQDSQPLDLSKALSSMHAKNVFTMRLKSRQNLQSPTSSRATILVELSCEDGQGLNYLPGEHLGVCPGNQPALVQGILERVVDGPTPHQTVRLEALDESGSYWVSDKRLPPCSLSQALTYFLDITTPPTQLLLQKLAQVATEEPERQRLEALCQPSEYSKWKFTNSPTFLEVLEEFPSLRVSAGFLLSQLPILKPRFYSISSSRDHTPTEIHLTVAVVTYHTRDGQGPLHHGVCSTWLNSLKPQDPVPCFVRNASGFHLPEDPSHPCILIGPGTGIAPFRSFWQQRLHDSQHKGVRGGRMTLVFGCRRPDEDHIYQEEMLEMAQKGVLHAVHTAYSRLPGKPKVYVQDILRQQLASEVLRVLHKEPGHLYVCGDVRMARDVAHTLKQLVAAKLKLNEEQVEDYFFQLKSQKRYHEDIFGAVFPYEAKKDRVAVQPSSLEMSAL
How it was run: (§1)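 Human iNOS was induced in A549 cells by LPS plus cytokines (10 ng/mL TNF-a, 5 ng/mL IL-1b, 100 ng/mL interferon-g), then partially purified on 2',5'-ADP-Sepharose. Activity was read as conversion of [14C]-L-arginine to L-citrulline at several inhibitor and L-arginine levels. Ki and mode of inhibition came from Dixon and Lineweaver–Burk plots.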

[4] = biological target: T3, Nitric oxide synthase 3 (Homo sapiens) (UniProt P29474); test: Selectivity was evaluated as the rate of the IC50 values for Endothelial Nitric Oxide Synthase and Inducible nitric oxide synthase
T3 sequence (whole entry): T1 sequence (P29474 whole entry)

[5] = biological target: T2, Nitric oxide synthase, inducible; test: Concentration required to inhibit Inducible nitric oxide synthase over expressed in A549 cells; format: cell-based; how it was run: as §1
[6] = system: Mus musculus; test: Maximum tolerated dose (MTD) at which no death was observed within 24 hr after intravenous administration.; format: functional
How it was run: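 Normal mice (mouse acute toxicity) given a single intravenous dose of test compound. MTD taken as the maximum dose at which no death was observed within 24 h after injection.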

[7] = Ratio of MTD/ID50 for NOx accumulation in mice; format: functional
How it was run: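 Balb/c mice, 7 weeks old, got LPS 10 mg/kg iv, then test compound or saline sc 3 h later. Plasma was taken from the abdominal aorta at 6 h, and NOx accumulated over 3 h was measured. ID50 is the sc dose halving LPS-induced NOx. MTD is the highest iv dose in normal mice with no death within 24 h. Ratio is MTD/ID50.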

[8] = biological target: T4, Nitric oxide synthase, inducible (Mus musculus, UniProt P29477); test: The concentration required for inhibition of Inducible nitric oxide synthase in mouse
T4 sequence (P29477 whole entry): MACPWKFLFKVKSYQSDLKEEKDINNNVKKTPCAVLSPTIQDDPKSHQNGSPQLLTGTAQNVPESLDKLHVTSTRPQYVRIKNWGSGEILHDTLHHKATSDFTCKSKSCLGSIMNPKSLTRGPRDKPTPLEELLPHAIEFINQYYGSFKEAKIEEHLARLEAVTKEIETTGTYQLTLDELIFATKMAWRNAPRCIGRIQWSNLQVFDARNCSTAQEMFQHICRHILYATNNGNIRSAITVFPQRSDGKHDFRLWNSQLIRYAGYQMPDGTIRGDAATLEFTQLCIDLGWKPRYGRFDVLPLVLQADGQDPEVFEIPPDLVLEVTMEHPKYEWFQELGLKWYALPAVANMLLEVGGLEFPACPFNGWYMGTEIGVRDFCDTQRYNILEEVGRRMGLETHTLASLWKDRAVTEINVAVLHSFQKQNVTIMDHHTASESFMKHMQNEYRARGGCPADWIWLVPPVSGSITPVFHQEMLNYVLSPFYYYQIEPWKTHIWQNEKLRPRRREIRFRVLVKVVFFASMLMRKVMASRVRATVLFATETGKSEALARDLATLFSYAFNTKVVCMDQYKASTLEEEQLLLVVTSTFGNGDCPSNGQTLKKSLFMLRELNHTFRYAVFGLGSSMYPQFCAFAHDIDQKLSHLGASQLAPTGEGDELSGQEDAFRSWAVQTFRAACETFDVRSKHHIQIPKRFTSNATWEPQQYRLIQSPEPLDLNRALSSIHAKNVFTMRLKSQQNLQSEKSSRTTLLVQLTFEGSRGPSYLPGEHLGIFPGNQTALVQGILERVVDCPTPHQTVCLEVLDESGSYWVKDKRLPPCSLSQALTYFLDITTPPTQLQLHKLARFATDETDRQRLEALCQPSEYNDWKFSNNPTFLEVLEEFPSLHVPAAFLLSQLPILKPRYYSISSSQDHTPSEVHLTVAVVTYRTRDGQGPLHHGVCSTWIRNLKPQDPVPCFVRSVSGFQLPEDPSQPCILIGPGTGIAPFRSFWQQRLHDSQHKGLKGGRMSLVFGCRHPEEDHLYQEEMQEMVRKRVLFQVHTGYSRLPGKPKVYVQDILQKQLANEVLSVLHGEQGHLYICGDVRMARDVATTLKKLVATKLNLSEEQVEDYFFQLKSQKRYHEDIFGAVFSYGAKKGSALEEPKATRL
How it was run: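 Enzyme was commercially purchased recombinant mouse iNOS, tested for inhibition by the test compounds.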

[9] = system: Mus musculus; test: The dose required for 50% inhibition of NOx accumulation in mice induced by LPS treatment after subcutaneous administration; format: functional; settings: sc, read-out: ID50 (the source's name)

SMILES	pIC50 [1]	Ratio [2]	pIC50 [3]	Ratio [4]	pIC50 [5]	MTD [6] [mg/kg]	Ratio [7]	pIC50 [8]	ED50 [9] [mg/kg]
CC1=CC(N)=N[C@@H]2CCC[C@H]12	6.29	3	6.77						
CC1=CC(N)=N[C@@H]2CCCC[C@H]12	5.13	5.3	5.85						
CC1=C(C)C(N)=NCC1	6.49	1	6.51						
CCC1=CC(=N)NCC1	5.82	1.3	5.92						
CC1=CC(N)=NC(C)C1 (centres undefined)	6.62			1.3	6.74				
CC1=CC(N)=NCC1C (centres undefined)	6.28			1	6.29				
CC1=CC(N)=NCC1	6.64	1.2	6.70			20	130	7.66	0.16
C=CCC1CC(C)=CC(N)=N1 (centres undefined)		7.2				5		7.60	0.16
CC1=CCN=C(N)C1	6.36	0.6	6.15						
CC1(C)C=CC(N)=NC1	4.51	11.1	5.55						
CCCC1CC(C)=CC(N)=N1 (centres undefined)	6.24	9.7	7.22			5	14	7.00	0.36
CC1=CC(N)=NCC1(C)C	5.68	5	6.38			20	71	7.00	0.28
